This note sets out measurements from ChEMBL document CHEMBL1155785 (Bioorg Med Chem, 2008).

The source made the active and inactive calls. The calls are words filed in the database; no cut-off is given here.

In assay [1] the target is T1, Tyrosine-protein phosphatase non-receptor type 2 (Homo sapiens, UniProt P17706).
T1 sequence (P17706 whole entry): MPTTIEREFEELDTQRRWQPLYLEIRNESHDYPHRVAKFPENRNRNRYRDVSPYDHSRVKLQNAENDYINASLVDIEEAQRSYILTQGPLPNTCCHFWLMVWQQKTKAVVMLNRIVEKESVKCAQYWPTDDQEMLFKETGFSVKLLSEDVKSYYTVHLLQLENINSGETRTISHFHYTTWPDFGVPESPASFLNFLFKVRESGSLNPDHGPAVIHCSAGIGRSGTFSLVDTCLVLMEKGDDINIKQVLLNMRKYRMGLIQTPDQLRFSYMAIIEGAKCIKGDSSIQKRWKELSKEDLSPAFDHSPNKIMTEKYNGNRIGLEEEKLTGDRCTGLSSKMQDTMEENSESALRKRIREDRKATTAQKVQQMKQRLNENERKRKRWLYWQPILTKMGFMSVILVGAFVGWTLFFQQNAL
As to the kind of experiment: Inhibition of TCPTP.

In assay [2] the target is T2, Receptor-type tyrosine-protein phosphatase F (Homo sapiens, UniProt P10586). As to the kind of experiment: Inhibition of LAR. The gist of the method:
(§1)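 Recombinant LAR (300 nM) was preincubated 10 min with inhibitor in DMSO in pH 8.0 buffer (50 mM Tris, 50 mM NaCl, 2 mM EDTA, 2 mM DTT). Reaction was started with pH 6.0 MES substrate buffer holding 2 mM pNPP, at room temperature. pNP release was read continuously at 405 nm, using the initial linear rate. IC50 came from a Hill-equation nonlinear fit, mean ± SD of three replicates.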

Assay [3] concerns the target T2, Receptor-type tyrosine-protein phosphatase F. Kind of assay: Inhibition of human recombinant LAR upto 100 uM. Particulars: in the assay text read “at 20 ug/mL” for “upto 100 uM”. The gist of the method:
as §1

Assay [4] has the same target. Kind of assay: Inhibition of human recombinant LAR at 20 ug/mL. An outline of the steps:
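Single-concentration test at 20 µg/mL. Recombinant LAR (300 nM) was preincubated 10 min with compound at pH 8.0 (Tris/NaCl/EDTA/DTT). Hydrolysis of 2 mM pNPP (stock in substrate buffer) was then followed at pH 6.0 MES buffer, room temperature. Initial rate was taken at 405 nm and expressed as % inhibition.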

Assay [5] shares this target. Kind of assay: Inhibition of human recombinant LAR.
Assay [6] is described as follows: Inhibition of Yersinia PTPase. More on the design: species or system Yersinia sp.
Assay [7] addresses T2, Receptor-type tyrosine-protein phosphatase F. As to the kind of experiment: Inhibition of dialyzed human LAR assessed as recovery of enzyme activity at 20 uM after 24 hrs. The gist of the method: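 LAR (1500 nM) was preincubated 10 min at pH 8.0 with 20 µM inhibitor or 2% DMSO, then dialyzed against enzyme buffer. Aliquots were withdrawn at set times up to 24 h and assayed for pNPP phosphatase activity at pH 6.0, read at 405 nm.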

For assay [8], the target named is T3, Tyrosine-protein phosphatase non-receptor type 1 (Homo sapiens, UniProt P18031).
T3 sequence (P18031 whole entry): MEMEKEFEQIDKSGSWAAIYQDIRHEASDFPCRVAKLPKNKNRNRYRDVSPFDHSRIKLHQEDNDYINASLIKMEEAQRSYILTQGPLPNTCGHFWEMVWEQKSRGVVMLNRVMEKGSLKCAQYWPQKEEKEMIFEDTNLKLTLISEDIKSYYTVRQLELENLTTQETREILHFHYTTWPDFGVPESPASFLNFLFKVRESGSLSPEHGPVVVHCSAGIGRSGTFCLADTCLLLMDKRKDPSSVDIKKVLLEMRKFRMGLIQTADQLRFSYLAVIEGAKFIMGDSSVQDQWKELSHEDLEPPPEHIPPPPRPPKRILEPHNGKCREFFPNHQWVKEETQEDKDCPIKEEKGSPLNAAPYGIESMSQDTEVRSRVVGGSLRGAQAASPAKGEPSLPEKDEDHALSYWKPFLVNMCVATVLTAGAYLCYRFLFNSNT
Kind of assay: Inhibition of PTP1B.

Assay [9] has as its target T4, Receptor-type tyrosine-protein phosphatase C (Homo sapiens, UniProt P08575).
T4 sequence (P08575 whole entry): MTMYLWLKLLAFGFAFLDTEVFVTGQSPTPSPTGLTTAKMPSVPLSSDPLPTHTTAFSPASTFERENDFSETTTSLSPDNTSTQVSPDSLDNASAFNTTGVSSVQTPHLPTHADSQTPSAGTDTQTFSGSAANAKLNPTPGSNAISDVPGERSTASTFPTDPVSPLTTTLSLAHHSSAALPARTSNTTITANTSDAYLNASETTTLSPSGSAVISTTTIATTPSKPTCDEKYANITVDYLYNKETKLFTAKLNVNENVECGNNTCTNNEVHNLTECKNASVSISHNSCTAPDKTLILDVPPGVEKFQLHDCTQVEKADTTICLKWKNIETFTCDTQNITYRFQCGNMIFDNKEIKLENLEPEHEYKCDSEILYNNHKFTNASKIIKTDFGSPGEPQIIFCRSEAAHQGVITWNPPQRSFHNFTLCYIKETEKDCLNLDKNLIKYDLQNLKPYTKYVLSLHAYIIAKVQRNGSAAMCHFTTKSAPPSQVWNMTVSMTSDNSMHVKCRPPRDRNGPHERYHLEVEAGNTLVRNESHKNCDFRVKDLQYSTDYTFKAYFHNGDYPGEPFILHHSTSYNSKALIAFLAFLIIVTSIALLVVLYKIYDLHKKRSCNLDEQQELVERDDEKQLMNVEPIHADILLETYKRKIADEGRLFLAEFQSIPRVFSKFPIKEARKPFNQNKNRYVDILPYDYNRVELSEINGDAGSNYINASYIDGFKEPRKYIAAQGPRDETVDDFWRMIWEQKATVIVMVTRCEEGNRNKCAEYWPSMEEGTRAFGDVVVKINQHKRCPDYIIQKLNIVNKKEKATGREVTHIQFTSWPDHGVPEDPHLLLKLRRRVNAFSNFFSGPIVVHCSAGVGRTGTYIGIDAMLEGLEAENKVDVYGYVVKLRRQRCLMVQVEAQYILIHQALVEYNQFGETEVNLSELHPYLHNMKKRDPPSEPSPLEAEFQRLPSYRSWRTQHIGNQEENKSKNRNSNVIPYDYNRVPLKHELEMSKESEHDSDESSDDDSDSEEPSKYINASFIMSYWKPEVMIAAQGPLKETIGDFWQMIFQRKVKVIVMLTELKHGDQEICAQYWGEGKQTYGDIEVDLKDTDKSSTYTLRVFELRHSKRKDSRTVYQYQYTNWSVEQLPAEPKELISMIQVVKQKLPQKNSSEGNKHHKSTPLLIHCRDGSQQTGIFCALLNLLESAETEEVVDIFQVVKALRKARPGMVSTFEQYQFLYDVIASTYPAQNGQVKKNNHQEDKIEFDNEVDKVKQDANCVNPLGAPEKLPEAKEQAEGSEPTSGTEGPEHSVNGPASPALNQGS
As to the kind of experiment: Inhibition of CD45.

T2 sequence (P10586 whole entry): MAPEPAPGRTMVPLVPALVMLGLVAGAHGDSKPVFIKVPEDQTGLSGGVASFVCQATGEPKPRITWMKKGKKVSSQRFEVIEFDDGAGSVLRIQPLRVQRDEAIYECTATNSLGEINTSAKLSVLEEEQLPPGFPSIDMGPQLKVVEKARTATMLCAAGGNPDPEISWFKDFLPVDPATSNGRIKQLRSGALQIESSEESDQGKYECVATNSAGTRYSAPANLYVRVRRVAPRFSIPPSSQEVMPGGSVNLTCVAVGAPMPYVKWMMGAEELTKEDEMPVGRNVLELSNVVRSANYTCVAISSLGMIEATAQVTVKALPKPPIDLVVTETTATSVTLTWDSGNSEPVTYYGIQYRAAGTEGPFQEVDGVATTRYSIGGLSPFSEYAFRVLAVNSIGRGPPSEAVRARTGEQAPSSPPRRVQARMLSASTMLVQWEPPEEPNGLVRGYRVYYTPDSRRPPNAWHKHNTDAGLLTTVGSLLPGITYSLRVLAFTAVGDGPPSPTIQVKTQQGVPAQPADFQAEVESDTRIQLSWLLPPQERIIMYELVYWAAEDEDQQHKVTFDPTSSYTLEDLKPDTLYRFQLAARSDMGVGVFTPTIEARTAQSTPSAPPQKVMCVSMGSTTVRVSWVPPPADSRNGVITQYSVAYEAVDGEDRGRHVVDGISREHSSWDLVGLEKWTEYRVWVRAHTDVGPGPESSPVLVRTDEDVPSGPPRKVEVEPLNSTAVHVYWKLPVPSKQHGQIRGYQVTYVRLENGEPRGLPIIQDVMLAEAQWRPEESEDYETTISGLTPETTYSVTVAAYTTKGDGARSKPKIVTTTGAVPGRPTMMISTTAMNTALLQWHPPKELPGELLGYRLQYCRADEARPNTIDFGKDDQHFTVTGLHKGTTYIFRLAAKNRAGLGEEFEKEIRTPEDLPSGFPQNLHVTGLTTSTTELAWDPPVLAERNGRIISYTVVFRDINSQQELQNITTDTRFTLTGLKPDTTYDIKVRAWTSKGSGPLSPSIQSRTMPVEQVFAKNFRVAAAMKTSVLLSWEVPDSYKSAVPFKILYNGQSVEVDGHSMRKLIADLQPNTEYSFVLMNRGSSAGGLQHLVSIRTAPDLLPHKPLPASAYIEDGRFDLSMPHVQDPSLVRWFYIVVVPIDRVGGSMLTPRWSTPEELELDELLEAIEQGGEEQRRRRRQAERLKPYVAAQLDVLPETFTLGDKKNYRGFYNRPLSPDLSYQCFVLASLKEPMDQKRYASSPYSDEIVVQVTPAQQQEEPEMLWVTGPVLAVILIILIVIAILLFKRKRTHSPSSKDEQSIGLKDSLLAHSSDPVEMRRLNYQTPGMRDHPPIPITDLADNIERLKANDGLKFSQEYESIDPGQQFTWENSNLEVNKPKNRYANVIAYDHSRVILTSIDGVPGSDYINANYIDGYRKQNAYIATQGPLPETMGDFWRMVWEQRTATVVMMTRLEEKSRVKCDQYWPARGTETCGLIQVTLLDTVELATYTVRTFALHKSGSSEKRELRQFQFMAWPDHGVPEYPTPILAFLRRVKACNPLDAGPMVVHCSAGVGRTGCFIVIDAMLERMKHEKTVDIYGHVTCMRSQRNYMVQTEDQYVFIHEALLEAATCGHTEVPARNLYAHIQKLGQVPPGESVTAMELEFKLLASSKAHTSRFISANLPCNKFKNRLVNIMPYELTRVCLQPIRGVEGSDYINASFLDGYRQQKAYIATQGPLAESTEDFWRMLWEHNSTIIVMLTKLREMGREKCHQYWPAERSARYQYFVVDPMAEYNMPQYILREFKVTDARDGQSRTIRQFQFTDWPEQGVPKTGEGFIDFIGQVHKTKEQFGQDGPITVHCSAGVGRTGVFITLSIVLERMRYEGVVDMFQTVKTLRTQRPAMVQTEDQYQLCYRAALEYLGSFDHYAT

As for `CC(=O)NC(Cc1ccc(N(C(=O)C(=O)O)c2ccccc2C(=O)O)c2ccccc12)C(=O)NCCCCCOc1cc2ccccc2cc1C(=O)O` (stereo unspecified), the Ki in assay [1] stood at 49 nM; in [2], 1300 nM.
With `COC(=O)c1ccc(OC)c(C=O)c1CC=O`, in assay [3], the outcome was inactive. For the same compound, the inhibition in assay [4] is less than 5%.
In the case of `CSc1ccnc(C[S+]([O-])c2nc3cc(OC(C)C)ccc3[nH]2)c1` (stereo unspecified), the concentration for half-maximal inhibition (IC50) in assay [1] stood at 680 nM; in [2] it was 18200 nM.
Turning to `COc1ccc2c(c1)CC(O)OC2=O` (stereo unspecified), the inhibition in assay [4] was less than 5%.
Compound `O=C(O)COc1c(C(=O)O)sc(-c2ccc(NC(=O)c3cccnc3)cc2)c1Br` returned a concentration for half-maximal inhibition (IC50) in assay [2] of 320000 nM.
`COc1c(C=O)c2c(c3c1CC(C)(C)C3)C(=O)OC(O)C2` (stereo unspecified): the IC50 in [5] was found to be 1530 nM.
With `O=C(O)C(=O)c1ccc(OCc2cc(COc3ccc(C(=O)C(=O)O)cc3)cc(COc3ccc(C(=O)C(=O)O)cc3)c2)cc1`, the half-maximal inhibitory concentration (IC50) in assay [6] came out at 1700 nM.
Take `COc1ccc2c(c1C=O)CC(O)OC2=O` (stereo unspecified): the half-maximal inhibitory concentration (IC50) in assay [5] came out at 21800 nM.
As for `COc1ccc2c(c1C=O)CC(O)OC2` (stereo unspecified), the inhibition in assay [4] was 20%. The result in assay [7] was Active.
Consider `COc1ccc2c(c1C=O)CCOC2=O`, for which the inhibition in assay [4] was less than 5%.
Turning to `COC(=O)c1ccc(OC)c(CO)c1CCO`, the outcome in assay [3] was inactive. Moreover, in [4], the inhibition was less than 5%.
As for `O=C(O)COc1c(O)cc(-c2cc(C(F)(F)F)cc(C(F)(F)F)c2)cc1OCc1cccc(C(F)(F)F)c1`, the IC50 in assay [8] is 2000 nM; in assay [9], 280 nM; in [2] it was 116000 nM.
As for `COc1ccc(C(=O)O)c(CCO)c1CO`, the outcome in [3] was inactive. In addition, the inhibition in [4] is less than 5%.

In general, Ki refers to the dissociation constant of the complex between target and ligand, obtained from inhibition or displacement. The inhibition is the share of the control response that was lost under treatment. As a reminder, the IC50 is the midpoint of a concentration-inhibition curve.
